Experimental findings from ChEMBL document CHEMBL1938392, “N-Amino acid linoleoyl conjugates: anti-inflammatory activities” (Bioorg Med Chem Lett, 2012) are described below.

The structures appear in SMILES notation. The source made the active and inactive calls. The calls are words filed in the database; no cut-off is given here.

By ED50 is commonly meant the dose at which the effect has come halfway, by size or by number of responders.

Data set [1] relates to RAW264.7. The experiment in a line: Antiinflammatory activity in TNFalpha-stimulated mouse RAW264.7 cells assessed as PGJ level at 0.5 uM after 20 hrs by ELISA. The format is functional. The method, boiled down:
(§1)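 Mouse RAW264.7 macrophages were grown in DMEM with 10% FBS and passaged by scraping without trypsin. Cells were seeded at 50,000 per well in DMEM+FCS with TNFα (10 nM) and incubated 20 hrs at 37°C, 5% CO2. Medium was then changed to serum-free DMEM, cells were treated for 2 hrs, and PGJ in the medium was measured by ELISA. DMSO was the vehicle control.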

Data set [2] deals with Mus musculus. The data set is described as follows: Antiinflammatory activity in mouse peritonitis model assessed as accumulation of PGJ per 10^3 peritoneal cells at 0.3 to 20 mg/kg, po after 3 hrs by ELISA. It is filed as functional, organism-based. In short, it runs like this:
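Mice were dosed by mouth in safflower oil (0.3–20 mg/kg); the safflower oil vehicle served as control. After 30 min they received 1 ml of 8% thioglycollate medium i.p. Peritoneal cells were harvested, cultured for 18 hrs, and PGJ in the medium was measured by ELISA. N=4.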
(ELISA stands for enzyme-linked immunosorbent assay.)

For data set [3], the system named is Mus musculus. The data set is described as follows: Antiinflammatory activity in po dosed mouse peritonitis model assessed as inhibition of thiglycollate-induced migration of leukocytes into the peritoneal cavity administered 30 mins prior to thiglycollate-challenge. It is filed as functional. The method, boiled down: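 Oral doses of 0.3–20 mg/kg in safflower oil were given to mice; controls received safflower oil. Thirty minutes later, 1 ml of sterile-filtered 8% thioglycollate medium was injected i.p. After 3 hrs, peritoneal cells were harvested, erythrocytes were lysed for 2 min, cells were resuspended in PBS/BSA, and differential leukocyte counts were made. N=8.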

Data set [4] relates to RAW264.7. The experiment in a line: Antiinflammatory activity in TNFalpha-stimulated mouse RAW264.7 cells assessed as PGJ level at 1 uM after 20 hrs by ELISA. The format is functional. The method, boiled down:
as §1

The subject of data set [5] is RAW264.7. The data set is described as follows: Antiinflammatory activity in TNFalpha-stimulated mouse RAW264.7 cells assessed as PGJ level at 2.5 uM after 20 hrs by ELISA. The format is functional. In short, it runs like this:
as §1

The subject of data set [6] is RAW264.7. The data set is described as follows: Antiinflammatory activity in TNFalpha-stimulated mouse RAW264.7 cells assessed as PGJ level at 5 uM after 20 hrs by ELISA. It is filed as functional. The method, boiled down: as §1
The test system of data set [7] is RAW264.7. The experiment in a line: Antiinflammatory activity in TNFalpha-stimulated mouse RAW264.7 cells assessed as PGJ level at 10 uM after 20 hrs by ELISA. It is filed as functional. In short, it runs like this:
as §1

Data set [8] relates to RAW264.7. The data set is described as follows: Antiinflammatory activity in TNFalpha-stimulated mouse RAW264.7 cells assessed as PGJ level at 0.3 uM after 20 hrs by ELISA. It is filed as functional. The method, boiled down: as §1
For data set [9], the system named is RAW264.7. The experiment in a line: Antiinflammatory activity in TNFalpha-stimulated mouse RAW264.7 cells assessed as PGJ level at 3 uM after 20 hrs by ELISA. The format is functional. In short, it runs like this: as §1
Data set [10] concerns RAW264.7. The data set is described as follows: Antiinflammatory activity in TNFalpha-stimulated mouse RAW264.7 cells assessed as reduction in cell count at 1 uM after 20 hrs relative to control. The format is functional. Also on record: scale not given: the % may be the effect or the level left. In short, it runs like this: (§2)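 RAW264.7 cells were kept in DMEM/10% FBS and subcultured by scraping. They were plated at 50,000 per well with TNFα (10 nM) for 20 hrs at 37°C, 5% CO2, then switched to serum-free DMEM for 2 hrs of treatment. Cell numbers were compared with the vehicle control.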

The test system of data set [11] is RAW264.7. The data set is described as follows: Antiinflammatory activity in TNFalpha-stimulated mouse RAW264.7 cells assessed as reduction in cell count at 3 uM after 20 hrs relative to control. The format is functional. Also on record: scale not given: the % may be the effect or the level left. In short, it runs like this:
as §2

Data set [12] deals with RAW264.7. The data set is described as follows: Antiinflammatory activity in TNFalpha-stimulated mouse RAW264.7 cells assessed as reduction in cell count at 10 uM after 20 hrs relative to control. The format is functional. On the set-up: scale not given: the % may be the effect or the level left. In short, it runs like this: as §2
Data set [13] deals with RAW264.7. The data set is described as follows: Cytotoxicity in mouse RAW264.7 cells assessed as decrease in cell viability at 0.3 to 10 uM after 20 hrs. The format is cell-based. To be noted: raw264.7, 20 h.
Data set [14] relates to RAW264.7. The experiment in a line: Antiinflammatory activity in TNFalpha-stimulated mouse RAW264.7 cells assessed as reduction in cell count at 0.3 uM after 20 hrs relative to control. It is filed as functional. Also on record: scale not given: the % may be the effect or the level left. In short, it runs like this:
as §2

In data set [15] the test system is RAW264.7. The data set is described as follows: Antiinflammatory activity in TNFalpha-stimulated mouse RAW264.7 cells assessed as cell count at 0.3 uM after 20 hrs relative to control. It is filed as functional. In short, it runs like this: as §2

For the compound `CCCCC/C=C\C/C=C\CCCCCCCC(=O)NCC(=O)O` [LINOLEOYL GLYCINE], the Activity in the data set with RAW264.7 [1] was <16 pg/mL; in the data set with RAW264.7 [4], 177 pg/mL; with RAW264.7 [5], 1843 pg/mL; with RAW264.7 [6], 3907 pg/mL; in the data set on RAW264.7 [7] it was 7315 pg/mL. Also, in the data set on Mus musculus [2], the outcome was Active. Further, the 50% effective dose (ED50) with Mus musculus [3] is < 0.3 mg/kg.
As to `CCCCC/C=C\C/C=C\CCCCCCCC(=O)N[C@@H](C)C(=O)O`, the Activity in the data set on RAW264.7 [4] was <16 pg/mL; with RAW264.7 [7], 30.3 pg/mL; in the data set on RAW264.7 [8], <16 pg/mL; with RAW264.7 [9], <16 pg/mL; in the data set on RAW264.7 [10], 74.3%; with RAW264.7 [11], 68.5%. Further, the Activity was 55.5% with RAW264.7 [12], “Non-toxic” with RAW264.7 [13] and 55.6% in the data set with RAW264.7 [14].
For the compound `CCCCC/C=C\C/C=C\CCCCCCCC(=O)N[C@H](C)C(=O)O`, the Activity is 18 pg/mL with RAW264.7 [4]; 1580 pg/mL in the data set on RAW264.7 [7]; <16 pg/mL with RAW264.7 [8]; 233 pg/mL in the data set on RAW264.7 [9]; 136% with RAW264.7 [15]; 65.9% in the data set on RAW264.7 [10]. Besides, the values for the Activity in the data set with RAW264.7 [11], with RAW264.7 [12] and in the data set with RAW264.7 [13] were 33.9%, 30.5% and “Non-toxic”, respectively.
Consider `CCCCC/C=C\C/C=C\C/C=C\C/C=C\CCCC(=O)NCC(=O)O` [ARACHIDONOYL GLYCINE], for which the Activity in the data set on RAW264.7 [4] was <16 pg/mL; in the data set with RAW264.7 [7], 6847 pg/mL.
